Source: ChEMBL document CHEMBL3259553 (J Med Chem, 2014)
In brackets after ≈: the same amount, converted by molar mass. Activity calls are given as the source filed them. No cut-off for these calls is given here.

How the values were obtained:
Rattus norvegicus [1] = experiment: Cardiotoxicity in thyroidectomized rat assessed as induction of alpha-MHC hnRNA expression in cardiac myocyte at 5 to 37.5 mg/kg, ip measured after 6 hrs; type: toxicity, organism-based, Heart; set-up: dose 5-37.5 mg/kg, route intraperitoneal; details: in vivo
Method in brief: (§1)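 Thyroidectomized rats were dosed intraperitoneally at 5, 20 or 37.5 mg/kg, with 4 rats per group. Vehicle was 4% DMSO, 15% PEG-400 and 81% of 30% HPBCD in phosphate buffer. Cardiac α-MHC hnRNA, in arbitrary units, and plasma concentration were measured 6 h after dosing. Comparators were untreated thyroidectomized rats and euthyroid rats.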

[2] = Plasma concentration in thyroidectomized rat at 37.5 mg/kg, ip measured after 6 hrs; type: ADME, organism-based; set-up: dose 37.5 mg/kg, route intraperitoneal; method in brief: as §1
Rattus norvegicus [3] = experiment: Toxicity in thyroidectomized rat assessed as T3 activity at 37.5 mg/kg, ip measured after 6 hrs; type: organism-based; set-up: dose 37.5 mg/kg, route intraperitoneal; details: in vivo
Method in brief: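 Thyroidectomized rats, 4 per group, dosed ip at 5, 20 and 37.5 mg/kg in 4% DMSO, 15% PEG-400 and 81% of 30% HPBCD in phosphate buffer. Cardiac α-MHC hnRNA was measured 6 h post-dose and expressed relative to euthyroid or T3-treated full activity. Plasma exposure was measured at 6 h.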

hERG (KCNH2) = hERG (KCNH2) (Homo sapiens, UniProt Q12809); experiment: Inhibition of human ERG
Method in brief: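 hERG channel blockade was expressed as an IC20.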

Cytochrome P450 3A5 = Cytochrome P450 3A5 (Homo sapiens, UniProt P20815); experiment: Inhibition of CYP3A5 (unknown origin); type: ADME
Cytochrome P450 2C19 = Cytochrome P450 2C19 (Homo sapiens, UniProt P33261); experiment: Inhibition of CYP2C19 (unknown origin); type: ADME
Method in brief: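 Time-dependent inhibition of the same enzyme was also assessed, with and without NADPH.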

Caco-2 [4] = experiment: Permeability from apical to basolateral side of human Caco2 cells; type: ADME, cell-based
[5] = AUC in rat at 5 mg/kg, iv; type: ADME, organism-based; set-up: dose 5 mg/kg, route intravenous; details: plasma
[6] = Half life in rat at 5 mg/kg, iv; type: ADME, organism-based; set-up: dose 5 mg/kg, route intravenous; details: in vivo
Method in brief: (§2)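 Rat pharmacokinetics after a 5 mg/kg dose given iv, or given orally as a suspension. Values are means with SD from N = 3 rats.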

[7] = AUC in rat at 5 mg/kg, po; type: ADME, organism-based; set-up: dose 5 mg/kg, route oral; details: plasma
Rattus norvegicus [8] = experiment: Cmax in rat at 5 mg/kg, po; type: ADME, organism-based; set-up: dose 5 mg/kg, route oral; details: in vivo; method in brief: as §2
[9] = Half life in rat at 5 mg/kg, po; type: ADME, organism-based; set-up: dose 5 mg/kg, route oral; details: in vivo; method in brief: as §2
[10] = Oral bioavailability in rat at 5 mg/kg; type: ADME, organism-based; details: in vivo; method in brief: as §2
Mus musculus [11] = experiment: Antidyslipidemic activity in diet-induced obese C57Bl/6J mouse model assessed as reduction in cholesterol level at 0.3 to 10 mg/kg, po administered daily for 23 days; type: functional, organism-based
Method in brief: (§3)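 C57Bl/6J mice aged six weeks were fed a high fat diet for 34 weeks. Body weight and food intake were monitored. BMD and body composition were assessed on day 22, and laboratory assessments were made at study end.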

Mus musculus [12] = experiment: Antidyslipidemic activity in diet-induced obese C57Bl/6J mouse model assessed as reduction in liver size at 0.3 to 10 mg/kg, po administered daily for 23 days; type: functional, organism-based; method in brief: as §3
Mus musculus [13] = experiment: Antidyslipidemic activity in diet-induced obese C57Bl/6J mouse model assessed as reduction in liver triglycerides at 0.3 to 10 mg/kg, po administered daily for 23 days; type: functional, organism-based; method in brief: as §3
Mus musculus [14] = experiment: Toxicity in diet-induced obese C57Bl/6J mouse model assessed as effect on heart size at 0.3 to 10 mg/kg, po administered daily for 23 days; type: organism-based; set-up: dose 0.3-10 mg/kg, route oral; details: in vivo; method in brief: as §3
Rattus norvegicus [15] = species on record: Rattus norvegicus; experiment: Antidyslipidemic activity in hypercholesterolemic rat model assessed as reduction in non-HDL-C level; type: functional, organism-based
Rattus norvegicus [16] = species on record: Rattus norvegicus; experiment: Antidyslipidemic activity in hypercholesterolemic rat model assessed as reduction in liver triglycerides; type: functional, organism-based
Rattus norvegicus [17] = species on record: Rattus norvegicus; experiment: Toxicity in hypercholesterolemic rat model assessed as effect on TSH level; type: organism-based; details: in vivo
Rattus norvegicus [18] = species on record: Rattus norvegicus; experiment: Toxicity in hypercholesterolemic rat model assessed as effect on central thyroid axis; type: organism-based; details: in vivo
Oryctolagus cuniculus [19] = species on record: Oryctolagus cuniculus; experiment: Antidyslipidemic activity in hypercholesterolemic rabbit model assessed as reduction in liver triglycerides; type: functional, organism-based
Oryctolagus cuniculus [20] = species on record: Oryctolagus cuniculus; experiment: Toxicity in hypercholesterolemic rabbit model assessed as effect on TSH level; type: organism-based; details: in vivo
Oryctolagus cuniculus [21] = experiment: Antidyslipidemic activity in hypercholesterolemic rabbit model assessed as reduction in lipid level in coadministered with atorvastatin; type: functional, organism-based
Mus musculus [22] = species on record: Mus musculus; experiment: Antidyslipidemic activity in diet-induced obese C57Bl/6J mouse model assessed as improvement of insulin sensitivity; type: functional, organism-based
Mus musculus [23] = species on record: Mus musculus; experiment: Antidyslipidemic activity in diet-induced obese C57Bl/6J mouse model assessed as lowering glucose level to near normal level; type: functional, organism-based
Homo sapiens [24] = experiment: Toxicity in healthy human with mildly elevated LDL-C level assessed as adverse events at 5 to 200 mg, po qd for 2 weeks by multiple ascending dose study; type: organism-based; details: in vivo, 336 h
Method in brief: (§4)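 Multiple ascending dose study lasting 2 weeks, run after a single ascending dose study. Healthy subjects with LDL-C >110 mg/dL took oral doses once daily from 5 to 200 mg. Safety, thyroid axis measures (free T4, free T3, TSH), heart rate, QT and liver enzymes were monitored. Lipid changes were compared with placebo.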

Homo sapiens [25] = experiment: Toxicity in healthy human with mildly elevated LDL-C level assessed as central thyroid axis dysfunction at 5 to 200 mg, po qd for 2 weeks by multiple ascending dose study; type: organism-based; details: in vivo, 336 h; method in brief: as §4
Homo sapiens [26] = experiment: Toxicity in healthy human with mildly elevated LDL-C level assessed as effect on heart rate at 5 to 200 mg, po qd for 2 weeks by multiple ascending dose study; type: organism-based; details: in vivo, 336 h
Method in brief: (§5)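 Multiple ascending dose study after single ascending dose study. Healthy subjects with LDL-C >110 mg/dL received once daily oral doses of 5 to 200 mg for 2 weeks. Safety and tolerability were assessed, covering QT interval, heart rate, vital signs and liver enzymes.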

Homo sapiens [27] = experiment: Toxicity in healthy human with mildly elevated LDL-C level assessed as effect on QT interval at 5 to 200 mg, po qd for 2 weeks by multiple ascending dose study; type: organism-based; details: in vivo, 336 h; method in brief: as §5
Homo sapiens [28] = experiment: Toxicity in healthy human with mildly elevated LDL-C level assessed as reversible reduction in free T4 level at 200 mg, po qd for 2 weeks; type: organism-based; set-up: scale not given: the % may be the effect or the level left; details: in vivo, 336 h
Method in brief: (§6)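 Healthy subjects with LDL-C >110 mg/dL received once daily oral doses for 2 weeks in a multiple ascending dose study. Free T3, free T4 and TSH were compared with placebo.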

Homo sapiens [29] = experiment: Toxicity in healthy human with mildly elevated LDL-C level assessed as reversible reduction in free T4 level at 100 mg, po qd for 2 weeks; type: organism-based; set-up: scale not given: the % may be the effect or the level left; details: in vivo, 336 h; method in brief: as §6
Homo sapiens [30] = experiment: Toxicity in healthy human with mildly elevated LDL-C level assessed as effect on TSH level at 100 to 200 mg, po qd for 2 weeks; type: organism-based; details: in vivo, 336 h; method in brief: as §6
Homo sapiens [31] = experiment: Antidyslipidemic activity in healthy human with mildly elevated LDL-C level assessed as reduction in LDL-C at 50 to 200 mg, po qd for 2 weeks by multiple ascending dose study relative to placebo control; type: functional; set-up: scale not given: the % may be the effect or the level left; method in brief: as §4
Homo sapiens [32] = experiment: Antidyslipidemic activity in healthy human with mildly elevated LDL-C level assessed as reduction in lipids at 80 mg, po qd; type: functional, organism-based
Caco-2 [33] = experiment: Permeability from basolateral to apical side of human Caco2 cells; type: ADME, cell-based
[34] = Plasma concentration in thyroidectomized rat at 20 mg/kg, ip measured after 6 hrs; type: ADME, organism-based; set-up: dose 20 mg/kg, route intraperitoneal; method in brief: as §1
[35] = Ratio of drug uptake in liver to plasma in diet-induced obese C57Bl/6J mouse model; type: ADME, tissue-based
[36] = Fraction unbound in human; type: ADME, organism-based; details: in vivo
[37] = Solubility of the compound at pH 7.04; details: buffer

Chain of Cytochrome P450 2C19 (P33261 whole entry): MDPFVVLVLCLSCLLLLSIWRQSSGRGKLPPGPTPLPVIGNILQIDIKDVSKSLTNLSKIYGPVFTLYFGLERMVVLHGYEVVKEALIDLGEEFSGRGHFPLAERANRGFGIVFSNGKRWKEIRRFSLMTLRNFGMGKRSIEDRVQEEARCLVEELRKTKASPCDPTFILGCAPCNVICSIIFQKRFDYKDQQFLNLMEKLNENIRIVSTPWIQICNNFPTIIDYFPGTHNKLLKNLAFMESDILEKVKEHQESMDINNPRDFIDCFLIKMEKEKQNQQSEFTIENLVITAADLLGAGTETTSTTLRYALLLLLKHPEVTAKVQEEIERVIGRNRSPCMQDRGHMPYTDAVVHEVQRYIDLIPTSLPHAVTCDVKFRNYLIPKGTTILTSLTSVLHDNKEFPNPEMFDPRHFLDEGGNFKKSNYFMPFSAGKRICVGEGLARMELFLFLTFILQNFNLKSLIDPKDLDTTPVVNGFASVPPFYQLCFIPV
Chain of hERG (KCNH2) (Q12809 whole entry): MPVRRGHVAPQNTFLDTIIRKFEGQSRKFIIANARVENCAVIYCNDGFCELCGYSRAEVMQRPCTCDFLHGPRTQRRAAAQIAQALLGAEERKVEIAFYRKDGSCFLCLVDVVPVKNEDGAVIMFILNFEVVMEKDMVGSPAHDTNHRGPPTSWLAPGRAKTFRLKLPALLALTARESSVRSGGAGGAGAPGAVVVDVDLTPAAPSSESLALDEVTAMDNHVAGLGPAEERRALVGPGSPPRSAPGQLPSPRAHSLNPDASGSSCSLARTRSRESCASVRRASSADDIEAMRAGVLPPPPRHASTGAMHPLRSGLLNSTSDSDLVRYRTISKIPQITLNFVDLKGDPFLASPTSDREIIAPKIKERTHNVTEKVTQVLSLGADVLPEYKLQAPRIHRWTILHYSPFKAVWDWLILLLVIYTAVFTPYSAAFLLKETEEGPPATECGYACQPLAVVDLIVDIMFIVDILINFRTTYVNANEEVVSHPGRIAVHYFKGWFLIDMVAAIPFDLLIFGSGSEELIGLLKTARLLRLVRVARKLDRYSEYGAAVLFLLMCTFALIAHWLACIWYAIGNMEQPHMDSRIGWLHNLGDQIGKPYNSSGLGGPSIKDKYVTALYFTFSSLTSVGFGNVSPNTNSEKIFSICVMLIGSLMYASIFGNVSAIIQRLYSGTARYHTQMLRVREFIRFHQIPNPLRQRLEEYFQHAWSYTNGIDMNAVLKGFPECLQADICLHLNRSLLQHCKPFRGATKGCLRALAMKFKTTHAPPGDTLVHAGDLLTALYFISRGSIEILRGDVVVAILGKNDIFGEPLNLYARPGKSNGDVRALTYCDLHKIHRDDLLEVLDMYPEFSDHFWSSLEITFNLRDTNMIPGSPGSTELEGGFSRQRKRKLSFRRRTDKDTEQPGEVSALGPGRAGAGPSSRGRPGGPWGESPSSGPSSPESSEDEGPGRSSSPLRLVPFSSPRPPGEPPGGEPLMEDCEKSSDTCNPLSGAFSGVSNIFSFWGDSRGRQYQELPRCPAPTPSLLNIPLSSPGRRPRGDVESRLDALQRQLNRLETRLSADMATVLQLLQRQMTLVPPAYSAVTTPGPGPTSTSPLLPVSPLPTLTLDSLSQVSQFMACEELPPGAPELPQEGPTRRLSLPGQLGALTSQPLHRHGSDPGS
Chain of Cytochrome P450 3A5 (P20815 whole entry): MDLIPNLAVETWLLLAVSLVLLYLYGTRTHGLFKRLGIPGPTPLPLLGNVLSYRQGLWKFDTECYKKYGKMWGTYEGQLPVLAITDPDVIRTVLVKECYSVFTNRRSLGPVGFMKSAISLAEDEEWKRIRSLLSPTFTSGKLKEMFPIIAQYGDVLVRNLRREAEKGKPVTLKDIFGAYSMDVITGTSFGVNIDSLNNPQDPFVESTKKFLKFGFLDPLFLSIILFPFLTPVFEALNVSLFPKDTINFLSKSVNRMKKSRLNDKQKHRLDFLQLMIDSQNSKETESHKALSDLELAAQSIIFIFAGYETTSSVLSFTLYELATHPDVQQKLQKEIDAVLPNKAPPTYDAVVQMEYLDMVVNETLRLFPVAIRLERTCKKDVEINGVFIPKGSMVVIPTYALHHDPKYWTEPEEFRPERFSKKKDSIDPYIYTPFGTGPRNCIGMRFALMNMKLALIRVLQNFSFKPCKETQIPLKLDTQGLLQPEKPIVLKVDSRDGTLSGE

For CC(C)c1cc(Oc2c(Cl)cc(-n3nc(C#N)c(=O)[nH]c3=O)cc2Cl)n[nH]c1=O [RESMETIROM], the Activity (Rattus norvegicus [1]) was “Non-toxic”, the concentration at 6 h [2] was 94 µM and the Activity (Rattus norvegicus [3]) was 0%. For the same compound, the IC20 (hERG (KCNH2)) was 30 µM, the IC50 (Cytochrome P450 3A5) was > 50 µM and the IC50 (Cytochrome P450 2C19) was > 50 µM. The permeability (Caco-2 [4]) was 1.37 ×10⁻⁶ cm/s, the AUC [5] was 38100 ng·h/mL and the half-life [6] was 3.4 h. For the same compound, the AUC [7] was 17400 ng·h/mL, the Cmax (Rattus norvegicus [8]) was 1710 ng/mL and the half-life [9] was 4.08 h. For the same compound, the bioavailability [10] was 45%, the Activity (Mus musculus [11]) was “Active” and the Activity (Mus musculus [12]) was “Active”. The Activity (Mus musculus [13]) was “Active”, the Activity (Mus musculus [14]) was “Non-toxic” and the Activity (Rattus norvegicus [15]) was “Active”. The Activity (Rattus norvegicus [16]) was “Active”, the Activity (Rattus norvegicus [17]) was “Non-toxic” and the Activity (Rattus norvegicus [18]) was “Non-toxic”. The Activity (Oryctolagus cuniculus [19]) was “Active”, the Activity (Oryctolagus cuniculus [20]) was “Non-toxic” and the Activity (Oryctolagus cuniculus [21]) was “Active”. For the same compound, the Activity (Mus musculus [22]) was “Active”, the Activity (Mus musculus [23]) was “Active” and the Activity (Homo sapiens [24]) was “Non-toxic”. For the same compound, the Activity (Homo sapiens [25]) was “Non-toxic”, the Activity (Homo sapiens [26]) was “Non-toxic” and the Activity (Homo sapiens [27]) was “Non-toxic”. The Activity (Homo sapiens [28]) was 20%, the Activity (Homo sapiens [29]) was 10% and the Activity (Homo sapiens [30]) was “Non-toxic”. For the same compound, the Activity (Homo sapiens [31]) was “<=30%”, the Activity (Homo sapiens [32]) was “Active” and the permeability (Caco-2 [33]) was “permeable”. For the same compound, the concentration at 6 h [34] was 57 µM, the Kp [35] was 8 and the Fu [36] was 0.6%. For the same compound, the solubility [37] was 1 µM (≈ 0.435 µg/mL).
